A selection: hits, their analogues and other compounds. The true share with any hit is near 6.6%.
H69AR inhibit – blocks growth of human H69AR lung tumor cells | AID 598 | H69AR lung tumor viability, ATP luminescence, 72 h; hits give low values | 6% of 85,000 active | viability, % at 10 µM;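 active means viability at or below 40%; inactive means viability above 40%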;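 further: multidrug resistant small cell line overexpressing MRP-1 efflux transporter; 100% = mean luminescence of untreated control wells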
HUVEC prolif 384 – inhibitors of human endothelial cell proliferation; HUVEC proliferation, CellTiter-Glo luminescence, 72 h; hits give low values; viability, % at 10 µM (by protocol); 1.1% of 86,000 active; AID 648;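 active means viability at or below 30%; inactive means viability above 30%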;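 further: 100% = median luminescence of DMSO-only cell control wells on each plate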
Lung fibro prol – blocks proliferation of human lung fibroblasts | LL 47 human lung fibroblast viability, ATP luminescence; hits give low values | viability, % at 10 µM | 1.1% of 85,000 active | AID 719;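 active means viability at or below 50% in the single dose screen; inactive means viability above 50%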;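 further: compound exposure lasted 72 h before the ATP readout; 100% = median luminescence of untreated cell-only wells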
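material = human LL 47 lung fibroblast cells | dosing = compounds added from tenfold dosing solution, 0.1% DMSO final | timing = overnight cell rest, 72 h compound treatment at 37 °C | measured by = CellTiter-Glo luminescence measuring cellular ATP | evaluation = % viability versus median cells-only luminescence | control set = cell-only wells, no compound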
Jurkat tox 60K – cytotoxic compounds reducing Jurkat cell viability | Jurkat E6.1 viability, ATP luminescence, 48 h | inhibition, % at 4 µM | 1.2% of 56,000 active | AID 463;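 active means inhibition above the mean inhibition of all tested compounds plus 3 SD, cut at about 28% in these data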
Active calls of the source: *.

Screening C=CCOc1ccc2c(c1)C(=NO)c1cc(OCC=C)ccc1-2 returned H69AR inhibit 34*, HUVEC prolif 384 71 and Lung fibro prol 95.
`CCc1ccc2nc(SCC(=O)N3CCCCC3)c(C#N)cc2c1` gave H69AR inhibit 51, HUVEC prolif 384 91 and Lung fibro prol 96.
For O=C(NCc1cccnc1)C1c2ccccc2C(=O)N1C1CCCC1 (centres undefined) the results were H69AR inhibit 90, HUVEC prolif 384 101, Lung fibro prol 100 and Jurkat tox 60K -18.
For CC(C)n1c(C(=O)OCC(=O)NCc2ccc3c(c2)OCO3)cc2sccc21 the results were H69AR inhibit 46, HUVEC prolif 384 63 and Lung fibro prol 98.
COc1ccc(-c2noc(C)c2-c2ccc3ccccc3n2)c(O)c1 was read as H69AR inhibit 26*, HUVEC prolif 384 71, Lung fibro prol 78 and Jurkat tox 60K 10.
For COC(=O)c1cc(=O)n(Cc2ccc3c(c2)OCO3)c(=Nc2ccc(F)cc2)s1 the results were H69AR inhibit 7.9*, HUVEC prolif 384 60 and Lung fibro prol 85.
CCCC(CCC)C(=O)Nc1c[nH]c(=O)[nH]c1=O was read as H69AR inhibit 104, HUVEC prolif 384 110 and Lung fibro prol 111.
For O=C(CSc1nnc(-c2cccs2)n1-c1ccccc1)Nc1ccccc1 the results were H69AR inhibit 64, HUVEC prolif 384 80, Lung fibro prol 41* and Jurkat tox 60K 0.
O=C1C(Cl)=C(N2CCCCC2)C(=O)C(Cl)=C1c1cnc(N2CCCCC2)s1 was read as H69AR inhibit 1.6*, HUVEC prolif 384 14* and Lung fibro prol 19*.
CCCn1c(Nc2nc3ccccc3n2C)nc2ccccc21 was read as H69AR inhibit 3.1*, HUVEC prolif 384 3.0*, Lung fibro prol 102 and Jurkat tox 60K -18.
`CC(=O)/C(C#N)=C1\NC(=O)C(Cc2ccc(C)c(C)c2)S1` (centres undefined) gave H69AR inhibit 109, HUVEC prolif 384 77 and Lung fibro prol 80.
Screening O=C(c1ccccc1)c1cc2ccccc2o1 returned H69AR inhibit 96, HUVEC prolif 384 98, Lung fibro prol 110 and Jurkat tox 60K -3.
For CCOc1ccccc1N1CCN(S(=O)(=O)c2cccc3nsnc23)CC1 the results were H69AR inhibit 63, HUVEC prolif 384 97, Lung fibro prol 96 and Jurkat tox 60K 3.
`COc1ccc(Nc2oc(COc3ccc(OC)cc3)nc2C#N)cc1` gave H69AR inhibit 73, HUVEC prolif 384 85 and Lung fibro prol 101.
For CCCOc1c(OC)cccc1C1CC(=O)Nc2cc3c(cc21)OCO3 (centres undefined) the results were H69AR inhibit 17*, HUVEC prolif 384 67, Lung fibro prol 82 and Jurkat tox 60K 24.
Screening O=C(CN1CCN(S(=O)(=O)c2ccc(F)cc2)CC1)Nc1ccc(Cl)c(C(F)(F)F)c1 returned H69AR inhibit 9.0*, HUVEC prolif 384 71, Lung fibro prol 88 and Jurkat tox 60K 1.
For CCN(CC)c1ccc(NC(=O)c2ccco2)c(C)c1 the results were H69AR inhibit 97, HUVEC prolif 384 109, Lung fibro prol 106 and Jurkat tox 60K -4.
`COc1ccc(CCNCc2csc3nc4ccccc4n23)cc1OC` gave H69AR inhibit 82, HUVEC prolif 384 95, Lung fibro prol 100 and Jurkat tox 60K 46*.
COc1cc2c(cc1NC(=O)c1cccnc1)oc1ccccc12 was read as H69AR inhibit 35*, HUVEC prolif 384 64 and Lung fibro prol 84.
For CC1Cc2ccccc2N1Cc1nc2cc(Cl)ccc2c(=O)[nH]1 (centres undefined) the results were H69AR inhibit 25*, HUVEC prolif 384 74 and Lung fibro prol 82.
Screening O=C(c1ccc(Cn2cc(Br)cn2)cc1)N1CCN(c2ccccc2)CC1 returned H69AR inhibit 8.8*, HUVEC prolif 384 55, Lung fibro prol 90 and Jurkat tox 60K 26.
`O=C(O)c1ccccc1SC1CC(=O)N(C2CCCCC2)C1=O` (centres undefined) gave H69AR inhibit 36*, HUVEC prolif 384 95, Lung fibro prol 98 and Jurkat tox 60K -3.
CCCCOc1ccccc1NC(=O)c1ccco1 was read as H69AR inhibit 82, HUVEC prolif 384 94, Lung fibro prol 99 and Jurkat tox 60K -7.
COc1cccc(C(=O)Nc2nc3ccccc3[nH]2)c1 was read as H69AR inhibit 32*, HUVEC prolif 384 68 and Lung fibro prol 60.
Screening COc1ccc(OC)c(C2=NOC(C(=O)NCc3ccco3)C2)c1 (centres undefined) returned H69AR inhibit 33*, HUVEC prolif 384 80 and Lung fibro prol 95.
COc1cccc2sc(NC(=O)c3ccc(S(=O)(=O)N4CCOCC4)cc3)nc12 was read as H69AR inhibit 69, HUVEC prolif 384 96, Lung fibro prol 110 and Jurkat tox 60K 0.
For O=C(NCCCN1CCC(Cc2ccccc2)CC1)C1CC(=O)N(C2CCCCCC2)C1 (centres undefined) the results were H69AR inhibit 92, HUVEC prolif 384 64 and Lung fibro prol 89.
For C=CCn1c(SCC(=O)Nc2sccc2C(N)=O)nc2ccc(Cl)cc2c1=O the results were H69AR inhibit 17*, HUVEC prolif 384 57 and Lung fibro prol 84.
CN(CC(=O)O/N=C(\N)c1cccc([N+](=O)[O-])c1)S(=O)(=O)c1ccccc1 was read as H69AR inhibit 87, HUVEC prolif 384 95 and Lung fibro prol 106.
`COc1ccc(N2Nc3n[nH]c(N)c3N2)cc1` gave H69AR inhibit 109, HUVEC prolif 384 85 and Lung fibro prol 100.
COc1ccc(OC)c(-n2nnnc2SCC(=O)Nc2ccc3c(c2)OCCO3)c1 was read as H69AR inhibit 43, HUVEC prolif 384 18*, Lung fibro prol 82 and Jurkat tox 60K 6.
For CCN=c1sc(C(=O)OC)cc(=O)n1CC the results were H69AR inhibit 52, HUVEC prolif 384 88 and Lung fibro prol 89.
Screening O=C(CCCn1c(=O)c2sccc2n(CC(=O)OCc2ccccc2)c1=O)NCc1ccco1 returned H69AR inhibit 92, HUVEC prolif 384 87, Lung fibro prol 96 and Jurkat tox 60K 0.
CCC(=O)N1CCc2cc(Br)cc(S(=O)(=O)N3CCCCCC3)c21 was read as H69AR inhibit 75, HUVEC prolif 384 100 and Lung fibro prol 104.
`CN1CCc2c(sc3c2C(=O)NC(c2cccs2)N3)C1` (centres undefined) gave H69AR inhibit 97, HUVEC prolif 384 94, Lung fibro prol 121 and Jurkat tox 60K -7.
